Assay results as given in ChEMBL document CHEMBL1144328, “2,3-Diarylthiophenes as selective EP1 receptor antagonists” (Bioorg Med Chem Lett, 2005).

How the values were obtained:
[1] = target: T1, Prostaglandin E2 receptor EP1 subtype (Homo sapiens, UniProt P34995); assay: Binding affinity against Prostaglandin E receptor was determined in human
T1 sequence (P34995 whole entry): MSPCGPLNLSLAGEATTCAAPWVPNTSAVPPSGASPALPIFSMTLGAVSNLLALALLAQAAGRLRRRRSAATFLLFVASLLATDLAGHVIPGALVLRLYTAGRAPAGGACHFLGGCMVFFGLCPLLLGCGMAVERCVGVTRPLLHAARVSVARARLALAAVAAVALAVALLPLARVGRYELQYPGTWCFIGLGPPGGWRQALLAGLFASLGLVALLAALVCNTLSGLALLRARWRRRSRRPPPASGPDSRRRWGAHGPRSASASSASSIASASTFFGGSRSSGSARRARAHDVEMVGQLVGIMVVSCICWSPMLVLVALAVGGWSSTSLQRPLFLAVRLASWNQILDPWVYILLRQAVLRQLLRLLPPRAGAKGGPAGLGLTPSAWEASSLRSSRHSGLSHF

[2] = target: T1, Prostaglandin E2 receptor EP1 subtype; assay: Binding affinity against Prostaglandin E receptor in presence of 2% human serum albumin
[3] = target: T2, Thromboxane A2 receptor (Homo sapiens, UniProt P21731); assay: Binding affinity against human Prostanoid TP receptor
T2 sequence (P21731 whole entry): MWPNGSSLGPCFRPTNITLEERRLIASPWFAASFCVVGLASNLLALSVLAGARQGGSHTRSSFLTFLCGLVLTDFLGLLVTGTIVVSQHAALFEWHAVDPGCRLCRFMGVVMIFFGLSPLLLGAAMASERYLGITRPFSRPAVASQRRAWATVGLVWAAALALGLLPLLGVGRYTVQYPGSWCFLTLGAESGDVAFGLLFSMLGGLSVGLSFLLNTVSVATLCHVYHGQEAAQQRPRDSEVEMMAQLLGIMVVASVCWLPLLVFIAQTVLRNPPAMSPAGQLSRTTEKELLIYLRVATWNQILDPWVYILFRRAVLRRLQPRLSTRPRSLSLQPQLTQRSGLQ

[4] = Half life of compound in rat; type: ADME; conditions: in vivo
[5] = target: T3, Prostaglandin E2 receptor EP1 subtype (Homo sapiens) (UniProt P34995); assay: Inhibitory activity against Prostaglandin E receptor in functional cell based assay
T3 sequence (whole entry): T1 sequence (P34995 whole entry)
Method in brief: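 HEK293 cells stably expressing human EP1, grown with hygromycin B and G418 at 37 °C and 6% CO2, seeded one day before, then loaded with FLIPR no-wash dye for 1 h at 37 °C in HBSS/20 mM HEPES pH 7.4. FLIPR fluorescence read after a 10 min antagonist preincubation and 5 min PGE2. PGE2 curves (0.001–30 µM) run alone and at three fixed antagonist concentrations; Kb reported.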

[6] = target: T4, Prostaglandin E2 receptor EP1 subtype (Rattus norvegicus, UniProt P70597); assay: Binding affinity towards Prostaglandin E receptor was determined in rat
T4 sequence (P70597 whole entry): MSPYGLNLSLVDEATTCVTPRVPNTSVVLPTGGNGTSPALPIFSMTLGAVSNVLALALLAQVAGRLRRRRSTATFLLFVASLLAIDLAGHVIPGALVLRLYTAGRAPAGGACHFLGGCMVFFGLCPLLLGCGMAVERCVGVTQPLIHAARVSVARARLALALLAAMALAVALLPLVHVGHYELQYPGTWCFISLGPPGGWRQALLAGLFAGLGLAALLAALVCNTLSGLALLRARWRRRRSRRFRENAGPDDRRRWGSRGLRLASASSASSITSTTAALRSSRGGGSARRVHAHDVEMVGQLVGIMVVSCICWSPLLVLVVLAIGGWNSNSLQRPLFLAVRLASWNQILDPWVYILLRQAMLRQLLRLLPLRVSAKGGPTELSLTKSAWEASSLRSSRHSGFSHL

[7] = Maximum plasma concentration of compound in rat at 4 h; type: ADME, organism-based
[8] = Bioavailability of compound in rat; type: ADME, organism-based; conditions: in vivo

Ki [1] | Ki [2] | Ki [3] | half-life [4] | Kb [5] | Ki [6] | Cmax [7] | bioavailability [8] | Compound
52 nM | 72 nM | > 21000 nM | < 1 h | – | – | – | – | O=S(=O)(Cc1ccccc1)Nc1cccc(-c2sccc2-c2cc(Cl)ccc2OCc2ccccc2)c1
260 nM | – | 200 nM | – | – | – | – | – | OC(c1cncc(-c2sccc2-c2cc(Cl)ccc2OCc2ccccc2)c1)(C(F)(F)F)C(F)(F)F
15 nM | 220 nM | 150 nM | 3 h | 66 nM | – | – | – | O=C(O)Cc1cccc(-c2sccc2-c2cc(Cl)ccc2OCc2ccccc2)c1
8 nM | 18 nM | 390 nM | 2 h | 100 nM | – | – | – | NS(=O)(=O)c1cccc(-c2ccsc2-c2cc(Cl)ccc2OCc2ccccc2)c1
3 nM | 6 nM | 120 nM | 1 h | – | – | – | – | OC(c1cncc(-c2sccc2-c2cc(Cl)ccc2OCc2ccccc2)c1)C(F)(F)F (stereo not given)
4 nM | 5 nM | > 21000 nM | < 1 h | – | – | – | – | O=C(Cc1ccccc1)Nc1cccc(-c2sccc2-c2cc(Cl)ccc2OCc2ccccc2)c1
6 nM | 280 nM | 140 nM | 4 h | 1 nM | 12 nM | 20 µM | 73% | O=C(O)c1cccc(-c2sccc2-c2cc(Cl)ccc2OCc2ccccc2)n1
4 nM | 70 nM | 100 nM | < 0.5 h | 7 nM | – | – | – | O=C(O)c1cccc(-c2sccc2-c2cc(Cl)ccc2OCc2ccccc2)c1
9 nM | 17 nM | 1200 nM | < 1 h | 97 nM | – | – | – | CC(NC(=O)c1cccc(-c2sccc2-c2cc(Cl)ccc2OCc2ccccc2)c1)c1cccnc1 (stereo not given)
3 nM | 90 nM | 230 nM | < 0.5 h | 4 nM | – | – | – | O=C(O)c1cncc(-c2sccc2-c2cc(Cl)ccc2OCc2ccccc2)c1
4 nM | 5 nM | 220 nM | 2 h | 70 nM | – | – | – | OC(O)(c1cncc(-c2sccc2-c2cc(Cl)ccc2OCc2ccccc2)c1)C(F)(F)F
23 nM | 160 nM | 360 nM | – | – | – | – | – | N#CC(O)c1cncc(-c2sccc2-c2cc(Cl)ccc2OCc2ccccc2)c1 (stereo not given)
